Compound activity (PubChem BioAssay)
hERG protect = hERG (human) protection from proarrhythmic block; Q12809; activation (rescue from dofetilide block), less the hit threshold, % at 10 µM; actives 0.51% (n = 310,000); CHO-hERG, FluxOR thallium flux, dofetilide IC70 present;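 active = activation above the mean of controls blocked by dofetilide plus 5 SD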;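 also: thallium influx through hERG after potassium depolarization seen as dye fluorescence rise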
KCNK9 block = inhibitors of human KCNK9 two-pore domain potassium channel | Q9NPC2 | HEK293 KCNK9, FluxOR thallium flux fluorescence; hits give low values | B-score at 10 µM | actives 1.2% (n = 310,000);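 active = ratio B-score over 3 SD below the library mean, with starting fluorescence within 5 SD of its mean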;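 also: negative B-score means less thallium flux so channel inhibition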
KCNQ1 inh = inhibitors of human KCNQ1 potassium channel. actives 1.3% (n = 310,000). B-score at 10 µM. AID 2642. CHO-K1 KCNQ1, FluxOR thallium flux fluorescence; hits give high values;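 active = compounds whose thallium flux B-score, printed positive for inhibition, exceeds three library SD while starting fluorescence stays within three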;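 also: channel opened by potassium depolarization with thallium stimulus after 20 min compound exposure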
KCNK3 block = human KCNK3 channel inhibition, primary screen. O14649. CHO-KCNK3 thallium flux, FluxOR fluorescence; hits give low values. B-score at 10 µM. actives 0.84% (n = 340,000). AID 602410;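 active = B-score under library mean minus 4 SD, starting fluorescence ratio at most library mean plus 5 SD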;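 also: more negative B-score means stronger inhibition of thallium flux through KCNK3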
KCNQ1 act = potentiators or activators of human KCNQ1 potassium channel; B-score at 10 µM; actives 0.35% (n = 310,000); CHO-K1 KCNQ1, thallium flux FluxOR fluorescence; hits give high values;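 active = fluorescence ratio B-score, a plate-corrected score, at least three library SD, with initial intensity B-score within 5 SD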
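assay system = KCNQ1-transfected CHO-K1 cells | medium = assay buffer with matched DMSO | probe or stimulus = depolarizing K+/Tl+ stimulus, K2SO4 and Tl2SO4 each 12.5 mM in 5x stock | dosing = single dose | incubation = dye 90 min, compound 20 min, room temperature | detection = kinetic FluxOR fluorescence, 10 s baseline plus 110 s post-stimulus | evaluation = ratio B score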
Kir21 inh = blocks the mouse Kir2.1 inward-rectifier potassium channel; HEK293-Kir2.1, FluxOR thallium flux fluorescence; hits give low values; P35561; AID 1672; B-score at 10 µM; actives 0.85% (n = 310,000);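 active = fluorescence ratio B-score at or below minus 3 SD of library scores, with starting-brightness B-score within 2 SD, cut at about -4.2 in these data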;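 also: channel flux triggered by added potassium and thallium sulfate stimulus; B-score of peak minus minimum fluorescence over baseline after thallium stimulus; more negative B-score means stronger Kir2.1 block with less thallium influx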
Target sequence (P35561 whole entry, looked up): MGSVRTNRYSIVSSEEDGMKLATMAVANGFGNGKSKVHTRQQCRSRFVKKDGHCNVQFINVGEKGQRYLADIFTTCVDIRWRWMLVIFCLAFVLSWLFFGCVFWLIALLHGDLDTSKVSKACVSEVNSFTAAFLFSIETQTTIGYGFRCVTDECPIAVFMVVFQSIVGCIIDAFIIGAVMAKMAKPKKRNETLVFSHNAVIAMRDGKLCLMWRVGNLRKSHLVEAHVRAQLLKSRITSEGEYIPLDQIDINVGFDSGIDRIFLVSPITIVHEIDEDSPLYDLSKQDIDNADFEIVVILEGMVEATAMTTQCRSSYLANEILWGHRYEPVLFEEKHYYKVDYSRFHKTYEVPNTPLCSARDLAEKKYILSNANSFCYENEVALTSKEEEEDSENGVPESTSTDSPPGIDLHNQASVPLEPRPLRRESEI
* = called active by the depositor; i = inactive; nt = not tested or not shown. Most compounds without a hit are left out; they make up all but 3.8% or so of the library.

SMILES	hERG protect	KCNK9 block	KCNQ1 inh	KCNK3 block	KCNQ1 act	Kir21 inh
CC(=O)Nc1c(C(N)=O)oc2ccc(Cl)cc12	-0.2	i	i	i	i	-0.03
OC(COc1c(F)cc(Br)cc1F)CN1CCc2ccccc2C1 (stereo not drawn)	-1.2	i	i	i	i	-6.98*
CCOC(=O)C1=C(C)OC(N)=C(C#N)C1c1ccccc1 (stereo not drawn)	-18.2	i	i	i	i	-1.27
S=C(NCc1cccs1)Nc1ccccc1	-6.9	i	i	i	i	0.46
COc1ccc(-c2cc(C(=O)N3CCCc4ccccc43)no2)cc1	-10.7	i	i	i	i	0.02
O=C(Cc1ccccc1)NCCc1cccc(Cl)c1	-9.2	i	i	i	i	-0.06
Cc1ccc([N+](=O)[O-])cc1NC(=O)CN(C1CCCCC1)S(=O)(=O)c1ccc(Cl)cc1	-7.7	-7.66*	7*	i	i	-0.78
N#CC1=C(N)SC(N)=C(C#N)C1c1cccc(Oc2ccccc2)c1	-8.8	i	8*	i	i	0.15
CC(=O)c1cccc(NC(=O)CCNS(=O)(=O)c2cccc3nonc23)c1	-9.8	i	i	i	i	-0.69
COc1ccc2c(c1)CCCN2C(N)=Nc1ccc(Cl)cc1	-5.0	i	i	i	i	-7.59*
C=CCn1c2ccccc2c2nnc(SCN3C(=O)c4ccccc4C3=O)nc21	-8.5	i	6*	i	i	0.01
CC(=O)Nc1ccc(NC(=O)CCOc2ccccc2C)cc1	-0.6	i	i	i	i	0.18
Fc1ccc2nc(Nc3nc4c(F)cccc4s3)sc2c1	0.2	i	i	i	46*	1.43
Oc1ccc(Nc2nc(NCC3CCCO3)c3ccccc3n2)cc1 (stereo not drawn)	-16.9	i	i	i	i	-7.75*
CSc1ccccc1NC(=S)N/N=C/c1cccn1Cc1cccc(C)c1	-17.9	-6.62*	i	i	i	2.64
Oc1c(Br)cc(Br)cc1/C=N/c1nc2c(s1)CCCC2	-28.2	i	i	i	13*	-1.75
Cc1ccsc1C1C(C#N)=C(N)N(N(C)C)C2=C1C(=O)CCC2 (stereo not drawn)	7.9*	i	i	i	i	0.85
CCOC(=O)C1CCCN(C(=O)c2cc(Cl)ccc2Cl)C1 (stereo not drawn)	-5.9	i	i	i	i	-0.73
CCCCOC(=O)Nc1cc(C)c(Cl)cc1OC	0.7	i	i	i	i	-0.51
CCNS(=O)(=O)c1ccc(CCC(=O)N2CCN(c3cccc(Cl)c3)CC2)cc1	-7.5	i	i	i	i	0.01
Cc1noc(C)c1COc1cccc(C(=O)Nc2ccc(Br)cc2F)c1	nt	nt	nt	-9.22*	nt	nt
Cc1cccc(CSc2nc3ccccc3c(=O)n2C)c1	nt	nt	nt	-9.3*	nt	nt
CN(C)C(=S)SCC(=O)NC(=O)NC(C)(C)C	-7.8	i	i	i	i	0.49
Cn1cccc1C(=O)NC(=O)COC(=O)c1ccc(O)cc1	-11.1	i	i	i	i	0.63
CC(C)c1ccc(NC(=O)C(c2ccc3c(c2)OCO3)N2CCCCC2)cc1 (stereo not drawn)	-19.0	-7.38*	i	i	i	-0.1
O=[N+]([O-])c1ccc(O)c(C=Nc2ccc3c(c2)OCCO3)c1	-10.1	i	i	i	i	1.04
O=C(COC(=O)CC(c1ccccc1)c1ccccc1)Nc1ccc(F)c(F)c1	-18.4	i	6*	nt	i	-1.1
c1ccc2nc(N3CCCC3)c(N3CCCCC3)nc2c1	nt	nt	nt	-10.1*	nt	nt
Cc1ccc(S(=O)(=O)N2CCCC(C(=O)NCCc3ccc4c(c3)OCO4)C2)cc1 (stereo not drawn)	-5.3	i	i	i	i	-1.63
Cn1c(-c2ccc3c(c2)OCO3)cnc1NCc1ccccc1Cl	-13.7	i	i	i	i	-4.26*
